Assay results pooled from the literature.
Compare with care: the assays were run in different laboratories.
Matrix: plasma

For `Cc1nc(Nc2ncc(C(=O)Nc3c(C)cccc3Cl)s2)cc(N2CC[C@@H](N)C2)n1`, the half-life was 2.8 h (male Sprague-Dawley rat; intravenous, 1 mg/kg).
`Cc1cc2c(C(N)=O)cccc2n1-c1nc2c(c(NCc3ccccc3)n1)CCCN2` gave a half-life of 1.2 h (male Sprague-Dawley rat; oral, 10 mg/kg, single dose).
The half-life of `CCCCC(=O)Nc1ccc(-c2ccc3ncn(CCC)c(=O)c3c2)cn1` is reported as 1.09 h (male rat; oral, 10 mg/kg).
For `CC(=O)O[C@@H]1CC[C@@]2(C)[C@@H](CC[C@]3(C)[C@@H]2C(=O)C=C2[C@@H]4[C@@H](C)[C@H](C)CC[C@]4(C)CC[C@]23C)[C@@]1(C)C(=O)O`, the half-life was 9.9 h (female Wistar rat; oral, 1 mg/kg, single dose).
`CCOCC(=O)N1CCC[C@H](C(=O)NCc2nc(-c3ccc(C)nc3)cs2)C1` has a half-life of 2.1 h (male Sprague-Dawley rat; intravenous, 1 mg/kg).
`CNS(=O)(=O)c1ccc(Nc2ncc(C(F)(F)F)c(N3CCC(C)(O)CC3)n2)c(C)c1` gave a half-life of 0.7 h (rat; intravenous, 2 mg/kg).
`COc1cc(-c2cc(C(C)=O)n3ccccc23)c(OC)cc1Cn1ccnc1` gave a half-life of 0.72 h (male Sprague-Dawley rat; oral, 5 mg/kg).
`CCOCC(=O)N1CCC[C@H](C(=O)NCc2nc(-c3ccc(C#N)nc3)cs2)C1` has a half-life of 1.8 h (male Sprague-Dawley rat; intravenous, 1 mg/kg).
The half-life of `CNS(=O)(=O)c1ccc(Nc2ncc(C(F)(F)F)c([C@H]3CC[C@@](C)(O)CC3)n2)c(C)c1` is reported as 1.3 h (rat; intravenous, 2 mg/kg).
The half-life of `O=C1CCC(N2Cc3cc(C4CCN(Cc5ccccc5)CC4)ccc3C2=O)C(=O)N1` (stereo not shown) is reported as 4.29 h (male Sprague-Dawley rat; intravenous, 1 mg/kg).
The half-life of `COCC(=O)N1CCC[C@H](C(=O)NCc2nc(-c3ccc(C#N)cc3)cs2)C1` is reported as 1.5 h (male Sprague-Dawley rat; intravenous, 1 mg/kg).
The half-life of `Cc1cc(S(=O)(=O)N[C@H]2CC[C@H](N3CCN(CC4CCN(c5cccc6c5n(C)c(=O)n6C5CCC(=O)NC5=O)CC4)CC3)CC2)ccc1Nc1ncc(C(F)(F)F)c(N2CCC[C@](C)(O)C2)n1` (stereo partly shown) is reported as 4.3 h (rat; intravenous, 2 mg/kg).
`C=CC(=O)N1CCC([C@@H]2CCNc3c(C(N)=O)c(-c4ccc(Oc5ccccc5)cc4)nn32)CC1` has a half-life of 2.24 h (Sprague-Dawley rat; oral, 16 mg/kg).
`COc1nc(-c2cccc(-c3ccccc3)c2C)ccc1CNCCNC(=O)CCCCCCCCCCC(=O)N1CCN(CCNC(=O)c2cc3c(=O)n4cccc(C)c4nc3n(CCc3cccs3)c2=N)CC1` has a half-life of 4.7 h (male Sprague-Dawley rat; intraperitoneal, 4 mg/kg).
`CCONC(=O)N1CCC[C@H](C(=O)NCc2nc(-c3ccc(C#N)cc3)cs2)C1` gave a half-life of 14 h (male Sprague-Dawley rat; oral, 3 mg/kg).
`C[C@]1(O)CCCN(c2nc(Nc3ccc(S(=O)(=O)N[C@H]4CC[C@H](CN5CCN(c6ccc(C7CCC(=O)NC7=O)cc6F)CC5)CC4)cc3F)ncc2C(F)(F)F)C1` (stereo partly shown) gave a half-life of 3.7 h (rat; intravenous, 2 mg/kg).
For `CC(C)(N)COCC(=O)N1CCC[C@H](C(=O)NCc2nc(-c3ccc(C(F)(F)F)cc3)cs2)C1`, the half-life was 7.3 h (male Sprague-Dawley rat; oral, 3 mg/kg).
The half-life of `CC(=O)c1c(C)c2cnc(Nc3ccc(N4CCNCC4)cn3)nc2n(C2CCCC2)c1=O` is reported as 2.1 h (male Sprague-Dawley rat; intravenous, 5 mg/kg).
`Cc1cc(S(=O)(=O)NC2CC(N3CC[C@@H](OC4CN(c5cccc6c5n(C)c(=O)n6C5CCC(=O)NC5=O)C4)[C@H](F)C3)C2)ccc1Nc1ncc(C(F)(F)F)c(N2CCC[C@](C)(O)C2)n1` (stereo partly shown) has a half-life of 2.4 h (rat; intravenous, 2 mg/kg).
The half-life of `COc1ccc(N(Cc2csc(-c3ccccc3)n2)C(=O)CCCCCC(=O)NO)cc1` is reported as 0.63 h (female Sprague-Dawley rat; intravenous, 5 mg/kg).
The half-life of `COCC(=O)N1CCC[C@H](C(=O)NCc2nc(-c3ccccc3)cs2)C1` is reported as 6 h (male Sprague-Dawley rat; intravenous, 1 mg/kg).
With `CNS(=O)(=O)c1ccc(Nc2ncc(C(F)(F)F)c(N3CCC[C@](C)(O)C3)n2)c(C)c1` the half-life was 0.8 h (rat; intravenous, 2 mg/kg).
With `CC[C@H](C)[C@H](NC(=O)[C@@H]1CCCN1C(=O)CNC(=O)[C@H](Cc1ccccc1)NC(=O)[C@H](CC(N)=O)NC(=O)[C@H](CC(N)=O)NC(=O)[C@H](CO)NC(=O)[C@H](CO)NC(=O)[C@H](Cc1c[nH]cn1)NC(=O)[C@H](CCCNC(=N)N)NC(=O)[C@H](CC(C)C)NC(=O)[C@H](Cc1ccccc1)NC(=O)[C@H](CCC(=O)O)NC(=O)[C@H](C)NC(=O)[C@H](CC(C)C)NC(=O)[C@H](CCCNC(=N)N)NC(=O)[C@H](CCC(N)=O)NC(=O)[C@@H](NC(=O)[C@H](C)NC(=O)[C@@H]1CSSC[C@H](NC(=O)[C@H](CCCCN)NC(=O)CC[C@H](NC(=O)CCCCCCCCCCCCCCCCCCC(=O)O)C(=O)O)C(=O)N[C@@H](CC(N)=O)C(=O)N[C@@H]([C@@H](C)O)C(=O)N[C@@H](C)C(=O)N[C@@H]([C@@H](C)O)C(=O)N1)[C@@H](C)O)C(=O)N[C@@H](CC(C)C)C(=O)N1CCC[C@H]1C(=O)N1CCC[C@H]1C(=O)N[C@H](C(=O)N[C@@H](CC(N)=O)C(=O)N[C@H](C(=O)NCC(=O)N[C@@H](CO)C(=O)N[C@@H](CC(N)=O)C(=O)N[C@H](C(=O)N1CCC[C@H]1C(N)=O)[C@@H](C)O)C(C)C)[C@@H](C)O` the half-life was 26.8 h (male Sprague-Dawley rat; subcutaneous, 30 nmol/kg, single dose).
The half-life of `CCCc1nc2c(C)cc(-c3nc4ccccc4n3C)cc2n1Cc1ccc(-c2ccccc2C(=O)O)cc1` is reported as 6.84 h (male Sprague-Dawley rat; oral, 8 mg/kg, single dose).
`[2H]c1cc(C)c(NC(=O)c2cnc(Nc3cc(N4CCCCC4)nc(C)n3)s2)c(Cl)c1` gave a half-life of 1.7 h (male Sprague-Dawley rat; intravenous, 1 mg/kg).
With `C=CC(=O)N1CCC[C@@H](n2nc(-c3ccc(Oc4ccccc4)cc3)c3c(N)ncnc32)C1` the half-life was 2.5 h (male Wistar rat; oral, 40 mg/kg).
`C[C@H]1Oc2cc(cnc2N)-c2c(nn(C)c2C#N)CN(C)C(=O)c2ccc(F)cc21` gave a half-life of 8.82 h (male Sprague-Dawley rat; oral, 10 mg/kg, single dose).
`C[C@]1(O)CCCN(c2nc(Nc3ccc(S(=O)(=O)N[C@H]4CC[C@H](CN5CCN(c6ccc(C7CCC(=O)NC7=O)c(F)c6)CC5)CC4)cc3F)ncc2C(F)(F)F)C1` (stereo partly shown) gave a half-life of 6 h (rat; intravenous, 2 mg/kg).
With `NCCOCC(=O)N1CCC[C@H](C(=O)NCc2nc(-c3ccc(C(F)(F)F)cc3)cs2)C1` the half-life was 4.4 h (male Sprague-Dawley rat; intravenous, 1 mg/kg).
`Cc1cc(S(=O)(=O)N[C@H]2CC[C@H](CN3CCN(c4ccc(C5CCC(=O)NC5=O)c(Cl)c4)CC3)CC2)ccc1Nc1ncc(C(F)(F)F)c(N2CCC[C@](C)(O)C2)n1` (stereo partly shown) has a half-life of 2.9 h (rat; intravenous, 2 mg/kg).
`CONC(=O)c1cccc2c1cc(C)n2-c1nc2c(c(NCc3ccccc3)n1)CCCN2` gave a half-life of 1.15 h (male Sprague-Dawley rat; oral, 10 mg/kg, single dose).
